From ChEMBL document CHEMBL1157470, “Hydrolytic reactivity trends among potential prodrugs of the O2-glycosylated diazeniumdiolate family. Targeting nitric oxide to macrophages for antileishmanial activity” (J Med Chem, 2008)
Values belong to the molecule of their own block, whether it stands above or below them.

Legend:
[1] = Chemical stability assessed as half life of hydrolysis in 0.10 M phosphate buffer at pH 7.4; assay type: physicochemical
Outline: (§1)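 Hydrolysis at 37 °C in 1.0 M NaOH, 0.1 M phosphate pH 7.4, or 0.05 M citrate pH 3.8–4.6, followed as first-order loss of the diazeniumdiolate UV absorbance at λmax. k from the ln(At − Ainf) versus time slope; Ainf was extrapolated when the reaction was incomplete. NaOH runs were followed in a thermostated diode-array cell.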

[2] = Chemical stability assessed as half life of hydrolysis in 0.10 M phosphate buffer at pH 8.1; assay type: physicochemical
Outline: (§2)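 Half-lives at 37 °C across buffers from pH 4.0 to 14 (1.0, 0.10 and 0.0125 M NaOH; 0.05 M glycine/NaOH pH 10.0; 0.10 M phosphate pH 8.1 and 7.4; 0.05 M citrate pH 4.0). UV decay of the diazeniumdiolate chromophore at λmax. First-order k from the slope of ln(At − Ainf) versus time.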

[3] = Chemical stability assessed as half life of hydrolysis in 0.10 M sodium hydroxide buffer at pH 13.0; assay type: physicochemical; outline: as §2
[4] = Chemical stability assessed as half life of hydrolysis in 0.05 M citrate buffer at pH 4.0; assay type: physicochemical; outline: as §2
[5] = Chemical stability assessed as half life of hydrolysis in 0.5 M glycine/sodium hydroxide buffer at pH 10.0; assay type: physicochemical; conditions: in the assay text read “0.05 M glycine” for “0.5 M glycine”; outline: as §2
[6] = Chemical stability assessed as half life of hydrolysis in 1.0 M sodium hydroxide buffer at pH 14.0; assay type: physicochemical; outline: as §2
[7] = Chemical stability assessed as half life of hydrolysis in 0.0125 M sodium hydroxide buffer at pH 12.1; assay type: physicochemical; outline: as §2
[8] = Chemical stability assessed as half life of hydrolysis in 0.05 M citrate buffer at pH 4.6; assay type: physicochemical; outline: as §1
[9] = Stability assessed as nitric oxide release in presence of Jack bean N-acetyl-glucosaminidase measured per mole of glycoside in 0.1 M phosphate buffer at pH 7.4 at 0.10 mM […]; assay type: ADME; conditions: pH 7.4, 100 µM
Outline: (§3)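 37 °C in 0.1 M phosphate pH 7.4 with 0.05 mM DTPA. Jack bean N-acetylglucosaminidase at 0.11 units/mL or human placenta enzyme at 0.044 units/mL; substrate 0.10 or 0.16 mM initial. NO measured by chemiluminescence until evolution stopped, with the curve integrated per mole glycoside. Nitrite in the remaining solution measured by Griess. Enzyme activity verified with PNP-NAG.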

[10] = Stability in iNOS deficient mouse macrophage assessed as increase in nitric oxide accumulation at 0.25 mM after 24 hrs; assay type: ADME, cell-based; conditions: 250 µM
Outline: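 Glycoside (0.25 mM initial) incubated 24 h at 37 °C in PBS, in RPMI with 2.5% fetal calf serum, or in that medium while culturing iNOS-deficient mouse peritoneal macrophages. Nitrite in supernatant measured by Griess. Triplicates, mean; one of two experiments.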

[11] = Chemical stability assessed as half life of hydrolysis in 0.1 M phosphate buffer at pH 7.4; assay type: physicochemical; outline: as §1
[12] = Stability assessed as nitrite release in presence of human placenta N-acetyl-glucosaminidase measured per mole of glycoside in 0.1 M phosphate buffer at pH 7.4 at 0.10 mM by Griess reagent assay; assay type: ADME; conditions: pH 7.4, 100 µM; outline: as §3
[13] = Stability assessed as nitrite release in presence of Jack bean N-acetyl-glucosaminidase measured per mole of glycoside in 0.1 M phosphate buffer at pH 7.4 at 0.10 mM by Griess reagent assay; assay type: ADME; conditions: pH 7.4, 100 µM; outline: as §3
[14] = Stability assessed as nitric oxide release in presence of human placenta N-acetyl-glucosaminidase measured per mole of glycoside in 0.1 M phosphate buffer at pH 7.4 at 0.10 mM […]; assay type: ADME; conditions: pH 7.4, 100 µM; outline: as §3
[15] = Chemical stability assessed as half life of hydrolysis in at pH 14; assay type: physicochemical; conditions: 1.0 M NaOH; outline: as §1
[16] = Chemical stability assessed as half life of hydrolysis in 0.05 M citrate buffer at pH 3.8; assay type: physicochemical; outline: as §1
[17] = Stability assessed as nitric oxide release in presence of human placenta N-acetyl-glucosaminidase measured per mole of glycoside in 0.1 M phosphate buffer at pH 7.4 at 0.16 mM […]; assay type: ADME; conditions: pH 7.4, 160 µM; outline: as §3
[18] = Stability assessed as nitrite release in presence of human placenta N-acetyl-glucosaminidase measured per mole of glycoside in 0.1 M phosphate buffer at pH 7.4 at 0.16 mM by Griess reagent assay; assay type: ADME; conditions: pH 7.4, 160 µM; outline: as §3
[19] = Stability in iNOS-deficient mouse peritoneal macrophages in RPMI medium assessed as increase in nitric oxide release at 0.25 mM after 24 hrs; conditions: 250 µM
[20] = Stability assessed as nitric oxide release in presence of Jack bean N-acetyl-glucosaminidase measured per mole of glycoside in 0.1 M phosphate buffer at pH 7.4 at 0.16 mM […]; assay type: ADME; conditions: pH 7.4, 160 µM; outline: as §3
[21] = Stability assessed as nitrite release in presence of Jack bean N-acetyl-glucosaminidase measured per mole of glycoside in 0.1 M phosphate buffer at pH 7.4 at 0.16 mM by Griess reagent assay; assay type: ADME; conditions: pH 7.4, 160 µM; outline: as §3

SMILES: CCN(CC)/[N+]([O-])=N\OC1CCCCO1 (configuration not stated)
t1/2 [1]: 3.1 min | t1/2 [2]: 3.5 min | t1/2 [3]: 2.7 min | t1/2 [4]: 3.2 min | t1/2 [5]: 2.9 min | t1/2 [6]: 2.5 min | t1/2 [7]: 3.5 min

SMILES: CCN(CC)/[N+]([O-])=N/O[C@@H]1O[C@H](CO)[C@@H](O)[C@H](O)[C@H]1NC(C)=O
t1/2 [8]: 17 h | Activity [9]: 1.26 mol/mol | Activity [10]: 2 | t1/2 [11]: 12 h | Activity [12]: 0.24 mol/mol | Activity [13]: 0.05 mol/mol | Activity [14]: 1.73 mol/mol | t1/2 [15]: 0.85 h

SMILES: CCN(CC)/[N+]([O-])=N/O[C@H]1C[C@@H](O)[C@H](O)[C@@H](CO)O1
t1/2 [11]: 12 h | t1/2 [16]: 28.8 h | t1/2 [15]: 0.383 h

SMILES: CC(=O)N[C@H]1[C@H](O/N=[N+](\[O-])N2CCCC2)O[C@H](CO)[C@@H](O)[C@@H]1O
t1/2 [8]: > 240 h | t1/2 [11]: > 240 h | Activity [17]: 1.69 mol/mol | Activity [18]: 0.36 mol/mol | Activity [19]: 4 | Activity [20]: 1.72 mol/mol | Activity [21]: 0.12 mol/mol

Now from value to molecule:

t1/2 [8]: > 240 h | t1/2 [15]: 0.035 h
SMILES: CCN(CC)/[N+]([O-])=N/O[C@@H]1O[C@H](CO)[C@@H](O)[C@H](O)[C@H]1O

t1/2 [11]: > 240 h | t1/2 [15]: 4.97 h
SMILES: CCN(CC)/[N+]([O-])=N/O[C@H]1O[C@H](CO)[C@@H](O)[C@H](O)[C@@H]1O

t1/2 [8]: > 240 h | t1/2 [11]: > 240 h | t1/2 [15]: 0.067 h
SMILES: CCN(CC)/[N+]([O-])=N/O[C@@H]1O[C@@H](C)[C@@H](O)[C@@H](O)[C@@H]1O
